For three molecules, IC50 and inhibition results are on record in ChEMBL document CHEMBL4251654, “Structure-based design of human immuno- and constitutive proteasomes inhibitors” (Eur J Med Chem, 2018).

Each structure is given as a SMILES string. Activity calls are given as the source filed them. The calls are words filed in the database; no cut-off is given here. Bounds are passed on as bounds.

Proteasome Macropain subunit (Homo sapiens), sequence (P49721 whole entry): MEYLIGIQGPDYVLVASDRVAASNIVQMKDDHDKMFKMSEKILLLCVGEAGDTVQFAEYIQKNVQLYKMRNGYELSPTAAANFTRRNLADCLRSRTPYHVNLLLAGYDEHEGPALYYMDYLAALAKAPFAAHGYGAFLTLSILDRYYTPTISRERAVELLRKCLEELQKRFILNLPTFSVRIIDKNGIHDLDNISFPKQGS

The first assay has as its target T1, Proteasome Macropain subunit MB1 (Homo sapiens, UniProt P28074).
T1 sequence (P28074 whole entry): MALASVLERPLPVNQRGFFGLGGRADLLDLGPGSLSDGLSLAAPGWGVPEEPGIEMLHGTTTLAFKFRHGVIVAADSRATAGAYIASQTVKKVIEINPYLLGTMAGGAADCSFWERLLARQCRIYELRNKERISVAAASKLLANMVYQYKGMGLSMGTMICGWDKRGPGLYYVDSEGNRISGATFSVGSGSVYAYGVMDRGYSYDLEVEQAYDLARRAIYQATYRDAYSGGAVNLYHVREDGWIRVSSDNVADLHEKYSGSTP
In words: Inhibition of human 20S constitutive proteasome beta-5 using Suc-LLVY-AMC as substrate incubated for 15 mins measured for 45 mins by fluorescence assay. In short, it runs like this:
(§1)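 Human 20S cCP or iCP (0.3 nM) was exposed to compound (0.001-50 μM) for 15 min in pH 8 buffer of 20 mM Tris-HCl, 10% glycerol, 0.01% SDS, 2% DMSO. Suc-LLVY-AMC at 20 μM followed. Fluorescence (ex 360/em 460 nm) was read 45 min at 37 °C versus untreated enzyme.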
A word on the IC50: it is the point on the concentration scale where inhibition reaches its midpoint. A low value points to inhibition by little substance. On to `C[C@H](NC(=O)[C@H](Cc1ccc(OCc2ccccc2)cc1)NC(=O)OC(C)(C)C)C(=O)N[C@@H](C[C@]1(O)C(=O)Nc2ccccc21)C(=O)NCCc1ccccc1`, for which inhibition was half-maximal at 6 µM (IC50).

For `C[C@H](NC(=O)[C@H](Cc1ccc(OCc2ccccc2)cc1)NC(=O)OC(C)(C)C)C(=O)N[C@@H](C[C@]1(O)C(=O)N(C)c2ccccc21)C(=O)NCc1ccccc1`, the IC50 was 5.1 µM.

As for `NC(=O)C[C@H](NC(=O)OCc1ccccc1)C(=O)N[C@@H](C[C@]1(O)C(=O)Nc2ccccc21)C(=O)NCc1ccccc1`, the IC50 was determined as 0.36 µM.

The target of a further assay is T2, Proteasome subunit beta type-8 (Homo sapiens, UniProt P28062).
T2 sequence (P28062 whole entry): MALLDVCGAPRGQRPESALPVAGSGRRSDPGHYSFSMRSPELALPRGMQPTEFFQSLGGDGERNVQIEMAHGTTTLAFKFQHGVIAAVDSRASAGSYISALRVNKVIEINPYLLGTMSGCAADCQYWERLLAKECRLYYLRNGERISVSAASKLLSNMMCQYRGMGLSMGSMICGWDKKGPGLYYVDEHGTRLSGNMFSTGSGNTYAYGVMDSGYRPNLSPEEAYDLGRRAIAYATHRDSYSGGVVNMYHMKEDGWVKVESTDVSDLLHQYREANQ
In words: Inhibition of human 20S immunoproteasome beta-5 using Suc-LLVY-AMC as substrate incubated for 15 mins measured for 45 mins by fluorescence assay. In short, it runs like this:
as §1
Regarding `C[C@H](NC(=O)[C@H](Cc1ccc(OCc2ccccc2)cc1)NC(=O)OC(C)(C)C)C(=O)N[C@@H](C[C@]1(O)C(=O)Nc2ccccc21)C(=O)NCCc1ccccc1`, the IC50 came out at 6.5 µM.

The molecule `C[C@H](NC(=O)[C@H](Cc1ccc(OCc2ccccc2)cc1)NC(=O)OC(C)(C)C)C(=O)N[C@@H](C[C@]1(O)C(=O)N(C)c2ccccc21)C(=O)NCc1ccccc1` yielded an IC50 of 3.93 µM.

For `NC(=O)C[C@H](NC(=O)OCc1ccccc1)C(=O)N[C@@H](C[C@]1(O)C(=O)Nc2ccccc21)C(=O)NCc1ccccc1`, the IC50 amounted to 0.42 µM.

Another assay addresses T3, Proteasome Macropain subunit MB1 (Homo sapiens) (UniProt P28074).
T3 sequence (whole entry): T1 sequence (P28074 whole entry)
In words: Inhibition of human 20S constitutive proteasome beta-5 at 50 uM using Suc-LLVY-AMC as substrate incubated for 15 mins measured for 45 mins by fluorescence assay relative to control. In short, it runs like this:
as §1
Broadly, the inhibition is the change of the read-out against control, counted positive when it falls. For the molecule `C[C@H](NC(=O)[C@H](Cc1ccc(OCc2ccccc2)cc1)NC(=O)OC(C)(C)C)C(=O)N[C@@H](C[C@]1(O)C(=O)Nc2ccccc21)C(=O)NCCc1ccccc1`, the inhibition was over 85%.

In turn, `C[C@H](NC(=O)[C@H](Cc1ccc(OCc2ccccc2)cc1)NC(=O)OC(C)(C)C)C(=O)N[C@@H](C[C@]1(O)C(=O)N(C)c2ccccc21)C(=O)NCc1ccccc1` had an inhibition of over 85%.

Regarding `NC(=O)C[C@H](NC(=O)OCc1ccccc1)C(=O)N[C@@H](C[C@]1(O)C(=O)Nc2ccccc21)C(=O)NCc1ccccc1`, the inhibition was over 85%.

The target in a further assay is T4, Proteasome subunit beta type-8 (Homo sapiens) (UniProt P28062).
T4 sequence (whole entry): T2 sequence (P28062 whole entry)
In words: Inhibition of human 20S immunoproteasome beta-5 at 50 uM using Suc-LLVY-AMC as substrate incubated for 15 mins measured for 45 mins by fluorescence assay relative to control. In short, it runs like this: as §1
Regarding `C[C@H](NC(=O)[C@H](Cc1ccc(OCc2ccccc2)cc1)NC(=O)OC(C)(C)C)C(=O)N[C@@H](C[C@]1(O)C(=O)Nc2ccccc21)C(=O)NCCc1ccccc1`, the inhibition is over 85%.

In turn, `C[C@H](NC(=O)[C@H](Cc1ccc(OCc2ccccc2)cc1)NC(=O)OC(C)(C)C)C(=O)N[C@@H](C[C@]1(O)C(=O)N(C)c2ccccc21)C(=O)NCc1ccccc1` showed an inhibition of over 85%.

In turn, `NC(=O)C[C@H](NC(=O)OCc1ccccc1)C(=O)N[C@@H](C[C@]1(O)C(=O)Nc2ccccc21)C(=O)NCc1ccccc1` had an inhibition of over 85%.

Another assay addresses T5, Proteasome subunit beta type-9 (Homo sapiens, UniProt P28065).
T5 sequence (P28065 whole entry): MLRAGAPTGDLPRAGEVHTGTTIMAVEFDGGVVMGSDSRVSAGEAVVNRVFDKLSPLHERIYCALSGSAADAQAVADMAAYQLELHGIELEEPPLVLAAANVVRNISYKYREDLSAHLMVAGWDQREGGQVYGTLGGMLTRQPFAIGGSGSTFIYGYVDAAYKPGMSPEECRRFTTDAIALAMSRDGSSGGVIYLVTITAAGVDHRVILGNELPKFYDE
In words: Inhibition of human 20S immunoproteasome beta-1 using Ac-PAL-AMC as substrate incubated for 15 mins measured for 45 mins by fluorescence assay. In short, it runs like this: (§2)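 Human 20S immunoproteasome (0.3 nM) was given 15 min with compound (0.001-50 μM) in pH 8 buffer of 20 mM Tris-HCl, 10% glycerol, 0.01% SDS, 2% DMSO. Ac-PAL-AMC at 50 μM was the substrate. Fluorescence (ex 360/em 460 nm) was followed 45 min at 37 °C relative to control.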
`C[C@H](NC(=O)[C@H](Cc1ccc(OCc2ccccc2)cc1)NC(=O)OC(C)(C)C)C(=O)N[C@@H](C[C@]1(O)C(=O)Nc2ccccc21)C(=O)NCCc1ccccc1` came in with an IC50 of 7.31 µM.

In the case of `C[C@H](NC(=O)[C@H](Cc1ccc(OCc2ccccc2)cc1)NC(=O)OC(C)(C)C)C(=O)N[C@@H](C[C@]1(O)C(=O)N(C)c2ccccc21)C(=O)NCc1ccccc1`, 10.3 µM corresponded to half-maximal inhibition (IC50).

The next assay has as its target T6, Proteasome component C5 (Homo sapiens) (UniProt P20618).
T6 sequence (whole entry): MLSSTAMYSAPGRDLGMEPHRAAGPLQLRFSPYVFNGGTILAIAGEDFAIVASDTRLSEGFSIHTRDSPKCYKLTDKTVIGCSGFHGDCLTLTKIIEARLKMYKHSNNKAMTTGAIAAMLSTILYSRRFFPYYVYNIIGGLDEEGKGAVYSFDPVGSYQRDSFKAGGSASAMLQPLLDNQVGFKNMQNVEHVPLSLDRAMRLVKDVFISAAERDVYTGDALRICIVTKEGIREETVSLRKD
In words: Inhibition of human 20S constitutive proteasome beta-1 at 50 uM using Z-LLE-betaNA as substrate incubated for 15 mins measured for 45 mins by fluorescence assay relative to control. In outline: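 Human 20S constitutive proteasome, 0.3 nM, was preincubated 15 min with compound (0.001-50 μM) in pH 8 Tris-HCl 20 mM, 10% glycerol, 0.01% SDS, 2% DMSO. Z-LLE-βNA at 50 μM was added. βNA fluorescence (ex 340/em 404 nm) was monitored 45 min at 37 °C against an untreated control.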
Molecule `C[C@H](NC(=O)[C@H](Cc1ccc(OCc2ccccc2)cc1)NC(=O)OC(C)(C)C)C(=O)N[C@@H](C[C@]1(O)C(=O)Nc2ccccc21)C(=O)NCCc1ccccc1` had an inhibition of over 85%.

Take `C[C@H](NC(=O)[C@H](Cc1ccc(OCc2ccccc2)cc1)NC(=O)OC(C)(C)C)C(=O)N[C@@H](C[C@]1(O)C(=O)N(C)c2ccccc21)C(=O)NCc1ccccc1`: the inhibition was over 85%.

On to `NC(=O)C[C@H](NC(=O)OCc1ccccc1)C(=O)N[C@@H](C[C@]1(O)C(=O)Nc2ccccc21)C(=O)NCc1ccccc1`, for which the inhibition result was “inactive”.

A further assay deals with T7, Proteasome subunit beta type-9 (Homo sapiens) (UniProt P28065).
T7 sequence (whole entry): T5 sequence (P28065 whole entry)
In words: Inhibition of human 20S immunoproteasome beta-1 at 50 uM using Ac-PAL-AMC as substrate incubated for 15 mins measured for 45 mins by fluorescence assay relative to control. In short, it runs like this:
as §2
Turning to `C[C@H](NC(=O)[C@H](Cc1ccc(OCc2ccccc2)cc1)NC(=O)OC(C)(C)C)C(=O)N[C@@H](C[C@]1(O)C(=O)Nc2ccccc21)C(=O)NCCc1ccccc1`, the inhibition was over 85%.

Molecule `C[C@H](NC(=O)[C@H](Cc1ccc(OCc2ccccc2)cc1)NC(=O)OC(C)(C)C)C(=O)N[C@@H](C[C@]1(O)C(=O)N(C)c2ccccc21)C(=O)NCc1ccccc1` showed an inhibition of over 85%.

With `NC(=O)C[C@H](NC(=O)OCc1ccccc1)C(=O)N[C@@H](C[C@]1(O)C(=O)Nc2ccccc21)C(=O)NCc1ccccc1`, the inhibition result was “inactive”.

The target in the next assay is Proteasome Macropain subunit (Homo sapiens) (UniProt P49721). In words: Inhibition of human 20S constitutive proteasome beta-2 at 50 uM using BocLRR-AMC as substrate incubated for 15 mins measured for 45 mins by fluorescence assay relative to control. In short, it runs like this:
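Purified human 20S proteasome (cCP or iCP), 0.3 nM, preincubated 15 min with compound (0.001-50 μM) in pH 8 buffer of 20 mM Tris-HCl, 10% glycerol, 0.005% Triton X-100, 2% DMSO. Then Boc-LRR-AMC at 50 μM was added. AMC fluorescence (ex 360/em 460 nm) was followed 45 min at 37 °C. Activity is relative to an untreated control.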
In turn, `C[C@H](NC(=O)[C@H](Cc1ccc(OCc2ccccc2)cc1)NC(=O)OC(C)(C)C)C(=O)N[C@@H](C[C@]1(O)C(=O)Nc2ccccc21)C(=O)NCCc1ccccc1` showed an inhibition of 45%.

As to `C[C@H](NC(=O)[C@H](Cc1ccc(OCc2ccccc2)cc1)NC(=O)OC(C)(C)C)C(=O)N[C@@H](C[C@]1(O)C(=O)N(C)c2ccccc21)C(=O)NCc1ccccc1`, the inhibition was determined as 19%.

As to `NC(=O)C[C@H](NC(=O)OCc1ccccc1)C(=O)N[C@@H](C[C@]1(O)C(=O)Nc2ccccc21)C(=O)NCc1ccccc1`, the inhibition entry is “inactive”.

Another assay addresses T8, Proteasome subunit beta type-10 (Homo sapiens) (UniProt P40306).
T8 sequence (whole entry): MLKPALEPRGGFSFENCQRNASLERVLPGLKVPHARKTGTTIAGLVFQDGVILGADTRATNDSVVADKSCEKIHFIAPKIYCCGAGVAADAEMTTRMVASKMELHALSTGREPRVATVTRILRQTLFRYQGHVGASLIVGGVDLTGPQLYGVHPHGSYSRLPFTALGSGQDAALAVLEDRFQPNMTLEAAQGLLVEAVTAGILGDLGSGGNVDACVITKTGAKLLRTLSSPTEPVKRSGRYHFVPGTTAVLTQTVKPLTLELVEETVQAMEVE
In words: Inhibition of human 20S immunoproteasome beta-2 at 50 uM using BocLRR-AMC as substrate incubated for 15 mins measured for 45 mins by fluorescence assay relative to control.
Regarding `C[C@H](NC(=O)[C@H](Cc1ccc(OCc2ccccc2)cc1)NC(=O)OC(C)(C)C)C(=O)N[C@@H](C[C@]1(O)C(=O)Nc2ccccc21)C(=O)NCCc1ccccc1`, the inhibition amounted to 26%.

`C[C@H](NC(=O)[C@H](Cc1ccc(OCc2ccccc2)cc1)NC(=O)OC(C)(C)C)C(=O)N[C@@H](C[C@]1(O)C(=O)N(C)c2ccccc21)C(=O)NCc1ccccc1`: the inhibition was 27%.

Turning to `NC(=O)C[C@H](NC(=O)OCc1ccccc1)C(=O)N[C@@H](C[C@]1(O)C(=O)Nc2ccccc21)C(=O)NCc1ccccc1`, the inhibition entry was “inactive”.
